Screening data from PubChem.
M1 agonist: M1 muscarinic receptor agonism; 3% of 64,000 active; CHO-M1 cells, Fluo-4 calcium fluorescence, agonist mode; hits give high values; AID 626; B-score at 10 µM;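 active = fluorescence rise, raw or as B-score row- and column-corrected plate score, outside the 99.7% band of its plate's samples, either direction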
RORa activator: activators of human nuclear receptor RORA. 1.5% of 65,000 active. CHO-K1 Gal4-RORA LBD luciferase reporter, luminescence; percent increase over mock-subtracted basal signal. P35398. activation, % at 10 µM;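 active = activation above the mean of all tested compounds plus 3 SD, cut at about 49% in these data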;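 also: 0% = DMSO-treated RORA cells and 100% = added signal equal to DMSO minus mock-transfected cells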
Target sequence (P35398 whole entry, looked up, the tested form may be a part): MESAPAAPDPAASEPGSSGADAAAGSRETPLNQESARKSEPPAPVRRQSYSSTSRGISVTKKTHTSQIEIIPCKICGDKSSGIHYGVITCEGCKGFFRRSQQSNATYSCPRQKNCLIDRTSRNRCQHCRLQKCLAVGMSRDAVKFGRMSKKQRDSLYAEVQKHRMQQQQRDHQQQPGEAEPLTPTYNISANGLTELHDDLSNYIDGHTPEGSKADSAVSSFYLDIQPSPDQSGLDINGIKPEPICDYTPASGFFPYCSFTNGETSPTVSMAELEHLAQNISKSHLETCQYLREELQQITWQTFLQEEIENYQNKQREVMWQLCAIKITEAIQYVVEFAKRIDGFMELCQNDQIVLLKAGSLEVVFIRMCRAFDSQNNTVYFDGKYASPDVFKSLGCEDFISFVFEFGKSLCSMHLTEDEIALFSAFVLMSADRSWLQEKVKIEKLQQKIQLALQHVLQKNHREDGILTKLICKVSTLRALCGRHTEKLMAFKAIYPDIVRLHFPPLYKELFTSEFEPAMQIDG
HePTP inhibitor: inhibitors of human HePTP phosphatase | P35236 | recombinant HePTP phosphatase activity, OD absorbance | inhibition, % at 20 µM | 0.64% of 110,000 active | AID 521; in the data active = inhibition above about 50%;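 also: plate controls were vehicle for no effect and reference inhibitor for full effect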
D1 mod: allosteric modulators of human D1 dopamine receptor; 5.9% of 58,000 active; HEK293 D1, CRE-luciferase, dopamine EC30 potentiation; actives deviate in either direction; B-score at 10 µM; P21728;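 active = luminescence count or its row- and column-corrected plate score outside the 99.7% band of the plate's sample wells, on either side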
M1 antagonist: M1 muscarinic receptor (rat) antagonism | P08482 | CHO-M1 cells, Fluo-4 calcium, ACh EC80 antagonist mode; hits give low values | B-score at 10 µM | 3.4% of 64,000 active;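 active = calcium fluorescence response, raw or row-and-column corrected B-score, differing from the plate sample mean either way at a set confidence level, mostly lower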
SF1 activator: SF-1 (human) activation; Q13285; CHO-K1 Gal4-SF-1 LBD luciferase reporter; % increase over DMSO SF-1-specific signal; activation, % at 10 µM; 1.9% of 65,000 active; AID 522;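 active = activation above the mean activation of all tested compounds plus 3 SD, cut at about 50% in these data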
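Assay system: CHO-K1 cells co-transfected with Gal4 DBD–human SF-1 LBD, 5xGal4 luciferase reporter / Input: 4,000 cells per well / Incubation: 20 h compound exposure at 37 °C after 1 h cell settling / Detection: SteadyLite luciferase luminescence / Control set: DMSO negative control and −SF1 background wells / Replication: one test per compound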
M1 antag confirm: confirmation of rat M1 muscarinic receptor antagonists; AID 677; 43% of 1,700 active; calcium response (max-min fluorescence) at 10 µM; shares compounds with M1 antagonist; CHO-M1 cells, Fluo-4 calcium, ACh EC80 antagonism; hits give low values;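 active = calcium response below the same-plate mean of wells given acetylcholine alone at its 80%-effect dose, minus 3 SD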;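 also: raw fluorescence intensity difference in arbitrary instrument units and not normalized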
mGluR4 antag: acts on human mGluR4 in M1 antagonist selectivity test. shares compounds with M1 antagonist. CHO-mGluR4 calcium flux, Fluo-4 fluorescence, glutamate EC80; hits give low values. fluorescence response (max-min) at 10 µM. 0.9% of 1,700 active. AID 678;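 active = fluorescence response below the plate's average for near-maximal glutamate wells, less 3 SD of those wells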;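 also: raw unnormalized fluorescence span taken in the window right after glutamate addition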
* marks the source's active call; other numbers are inactive results; . = no result given. An excerpt weighted towards active compounds, which were near 8.2% of everything screened.

SMILES	M1 agonist	RORa activator	HePTP inhibitor	D1 mod	M1 antagonist	SF1 activator	M1 antag confirm	mGluR4 antag
Cc1cccc(/C=C2/SC(=S)N(C)C2=O)c1	.	.	-6	.	.	.	.	.
COc1ccccc1N1CCN(C(=O)C2c3ccccc3Oc3ccccc32)CC1	-0.21	-18	-9	-0.8	-1.3*	7	573	274
CCSc1nnc(NC(=O)c2ccc(Br)cc2)s1	.	.	4	.	.	.	.	.
CCOC(=O)c1cc2cc([N+](=O)[O-])ccc2oc1=O	.	.	-20	.	.	.	.	.
CCn1cc(C2=NC(C(C)C)CO2)c2ccccc21 (stereo not drawn)	-0.76	-4	4	-1.5	-6.5*	12	412*	270
c1ccc2c(c1)nc(N1CCOCC1)c1ccccc12	.	.	3	.	.	.	.	.
CN(Cc1cccs1)S(=O)(=O)c1cccs1	-0.6	-3	2	0.81	0.9	-1	.	.
CCC(=O)N1c2ccc(S(=O)(=O)CCC(=O)NCc3ccc4c(c3)OCO4)cc2CC1C (stereo not drawn)	-0.28	-10	9	0.59	0.78	5	.	.
CS(=O)(=O)c1ccc2nc(NC(=O)Oc3ccccc3)sc2c1	-0.22	-17	-5	-0.78	0.91	19	.	.
O=C1C(Cl)=C(N2CCCCCC2)C(=O)N1c1ccccc1	0.13	15	10	-1.2	-3.1*	11	219*	148
Cn1c(=O)c2c(-c3ccccc3)n(CCCN3CCOCC3)cc2n(C)c1=O	0.19	1	10	0.78	0.64	-2	.	.
CCOCCCn1c(=S)[nH]c2cc(C(=O)NCCN(CC)CC)ccc2c1=O	0.12	1	5	0.12	-8.8*	13	538	204
CC1=CC(=C2C(=O)c3ccccc3C2=O)C=C(C)O1	0.093	57*	7	.	-1.1*	42	546	204
O=C(Nc1cccc(Cl)c1)N(CCN1CCOCC1)Cc1cccc(Cl)c1	1	2	3	0.77	-2.4*	-8	255*	227
CCCn1cnc2cc(NCc3cccc(OC)c3O)ccc21	-0.55	-1	6	0.23	-0.9	2	.	.
COc1ccc(C2C(C(=O)N3CCCC3)CC(=O)N2c2ccc(OC)cc2)cc1 (stereo not drawn)	1.1	-6	4	0.18	0.11	4	.	.
COc1cc(C)nc(OCCNC(=O)COc2ccc(Cl)cc2Cl)n1	-0.85	-14	-1	0.5	-0.0072	-4	.	.
COc1ccc(CC(=O)NCc2ccc3c(c2)OCO3)cc1	.	.	-9	.	.	.	.	.
Cn1ccnc1SCC(=O)c1cc2ccccc2o1	0.35	26	7	-0.56	-3.2*	40	648	250
COc1ccc(S(=O)(=O)N(CC(=O)NCCSCc2ccc(Cl)cc2)c2cc(C)cc(C)c2)cc1OC	.	.	-12	.	.	.	.	.
COc1ccc2nc(NC(=O)c3cnccn3)sc2c1	-1.9	19	9	-4.9*	-2.7*	-4	616	171
Cc1ccc(NC(=O)CS(=O)CC(=O)NC2CCN(Cc3ccccc3)CC2)c(C)c1 (stereo not drawn)	0.21	12	12	.	-7.8*	-6	645	241
O=C(O)C1C2C=CC(C3CC23)C1C(=O)Nc1ccc(F)cc1 (stereo not drawn)	.	.	-2	.	.	.	.	.
O=C(C1CCCO1)N1CCN(c2c3c(nc4cc(-c5ccc(F)cc5)nn24)CCC3)CC1 (stereo not drawn)	1.2	15	4	-0.3	-3.6*	5	661	243
CC#CCCCC(=O)Nc1cc(OC)nc(OC)n1	-0.59	1	-2	-0.067	0.54	3	.	.
SMILES	M1 agonist	RORa activator	HePTP inhibitor	D1 mod	M1 antagonist	SF1 activator	M1 antag confirm	mGluR4 antag
COc1ccc(Oc2coc3c(CN(C)C)c(O)ccc3c2=O)cc1	-0.058	-2	6	-4.3*	-3.7*	6	445*	211
COCCN(C(=O)Cn1nnc2ccccc21)C(C(=O)NC1CCCC1)c1cccc(OC)c1OC (stereo not drawn)	-0.32	-16	4	-1.1	-3.9*	3	600	217
COc1c(C)cc(Br)cc1C(=O)Nc1ccc(N2CCN(S(C)(=O)=O)CC2)cc1	0.34	5	2	.	-1.9*	-6	533	210
CCOC(=O)C1CCN(CC(O)COc2ccc(C(=O)CC)cc2)CC1 (stereo not drawn)	-0.2	4	-6	0.026	-3.3*	18	569	212
CC(=O)c1ccc(OCC(O)CN2C(C)(C)CC(O)CC2(C)C)cc1 (stereo not drawn)	0.087	2	3	0.5	-3.1*	-4	622	243
CC(CCN(C)C)OC(=O)c1ccc(C(C)c2ccccc2)o1 (stereo not drawn)	0.25	-15	7	-3.2*	-4.4*	-21	349*	223
CCOC(=O)c1cc(NC(=O)N2CCOCC2)c(C)nc1C	1	-22	-3	0.016	0.35	19	.	.
COc1ccc(CN2CCN(S(=O)(=O)c3ccccc3)CC2)cc1OC	.	.	-15	.	.	.	.	.
C=C(C)Cn1c(SCC)nc2ccccc2c1=O	0.4	-4	6	5	-4.1*	-11	566	200
Cc1ccc(NC(=O)CN(c2ccc(Br)cc2)S(C)(=O)=O)c(C)c1	.	.	5	.	.	.	.	.
N#CC1=C(N)C(C#N)(C#N)C(c2cccc(Br)c2)C=C1C1CC1 (stereo not drawn)	.	.	-22	.	.	.	.	.
CCN(CC)CCCNC(=O)c1cc(-c2ccc(Cl)c(Cl)c2)on1	-0.87	2	7	-1.1	-3*	0	474*	176
COc1ccc(-c2noc(-c3cc(C)cc(C)c3)n2)cc1OC	-1.4	-22	7	-0.64	-3.1*	7	468*	231
Cc1ccnc(NC(=O)C23CC4CC(CC(C4)C2)C3)c1	0.078	5	10	0.19	0.68	9	.	.
O=S(=O)(Nc1nc2ccccc2[nH]1)c1ccc(Cl)cc1	0.16	6	7	-0.078	-16*	-6	70*	246
CCCN1C2CCCC1CC(NC(=O)c1ccccc1OCC)C2 (stereo not drawn)	1	5	16	-1.1	-3.8*	-1	461*	237
CN(C)c1nnc(-c2ccccc2)c(-c2ccccc2)n1	.	.	-10	.	.	.	.	.
CCC(=O)c1ccc(OCC(O)CN2CCN(S(=O)(=O)N3CCCCC3)CC2)cc1 (stereo not drawn)	-0.92	-7	12	0.57	0.29	6	.	.
O=C(OCCN1CCCCC1)c1cc2ccccc2o1	-0.73	-6	6	.	-2.4*	-13	465	238
